Results on 7 molecules are retold here after PMC2729716 (Biochemistry, 2009).

The subject of series [1] is HIV Vif. The note with it: micromolar levels of chelator; cited from earlier work.
Series [2] can be described thus: Zinc-induced aggregation by light scattering. The format is physicochemical. To be noted: 15 µM peptide, 1 molar equivalent Zn2+, 200 mM MOPS pH 7.4, 80 mM NaCl, 1.8 mM TCEP, 20 °C, 200 s. In outline:
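Wild-type and mutant peptides handled anaerobically in TCEP buffers; concentration set by A280 in 6M guanidine hydrochloride. Zn(NO3)2 hand-mixed into sample in a Peltier-held cuvette. Light scattering followed over time on a single-photon counting fluorometer; single exponential functions fitted to intensity versus time.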

Series [3] concerns GST-Cul5 (human Cul5 amino acids 1–384). Briefly: HCCHp pull-down by GST-Cul5. The note with it: GST control, 40 µM Zn(NO3)2 vs no zinc. The format is binding. The gist of the method:
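GST-Cul5 (human Cul5 residues 1–384, from E. coli) immobilised on glutathione resin, 10 min at 4 °C, in 50 mM HEPES pH 7.4, 150 mM NaCl, 200 µM TCEP; 20 µM peptide added for 10 min; split, ±40 µM Zn(NO3)2 for 10 min; six washes; SDS-PAGE, SYPRO Ruby stain; bands normalised to a 27-kDa marker and quantified against peptide and GST-Cul5 standard curves.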

Where no end group is shown, it is not given here.

With `c1ccc(CN(CCN(Cc2ccccn2)Cc2ccccn2)Cc2ccccn2)nc1` [N,N,N′,N′-tetrakis-(2-pyridylmethyl) ethylenediamine], the “Effect of chelator on Cul5 recruitment and APOBEC3G degradation” value in series [1] was “inhibits Cul5 recruitment and APOBEC3G degradation”.
Consider “ELADQLIALYYFDCFSDSAIRKALLGHIVSPRCEYQAGHNKV (cysteines drawn unpaired) [H108A]”, for which the “Total change in scattered light intensity, rank order of peptides” value (“Total change” for short) in series [2] was “H108A < H139A < H127A < wild type < C114S < C114/133S < C133S”.
Turning to “ELADQLIHLYYFDCFSDSAIRKALLGAIVSPRCEYQAGHNKV (cysteines drawn unpaired) [H127A]”, the “Total change” value in series [2] is “H108A < H139A < H127A < wild type < C114S < C114/133S < C133S”.
Regarding “ELADQLIHLYYFDCFSDSAIRKALLGHIVSPRCEYQAGANKV (cysteines drawn unpaired) [H139A]”, in series [2], the “Total change” value was “H108A < H139A < H127A < wild type < C114S < C114/133S < C133S”.
As for “ELADQLIHLYYFDCFSDSAIRKALLGHIVSPRCEYQAGHNKV (cysteines drawn unpaired) [HCCHp]”, the “Change in amount of HCCHp bound to GST when zinc was included” value in series [3] is “did not increase significantly”. Besides, the “Total change” value in series [2] was “H108A < H139A < H127A < wild type < C114S < C114/133S < C133S”.
As for “ELADQLIHLYYFDCFSDSAIRKALLGHIVSPRSEYQAGHNKV [C133S]”, in series [2], the “Total change” value is “H108A < H139A < H127A < wild type < C114S < C114/133S < C133S”.
On the same count and under the same terms, to “ELADQLIHLYYFDSFSDSAIRKALLGHIVSPRCEYQAGHNKV [C114S]” belongs “H108A < H139A < H127A < wild type < C114S < C114/133S < C133S”.
